# Source: PubChem BioAssay
# This is a sample that favours compounds with a hit; in the whole collection about 1.8% have one here.
# M5 ag: agonists of human muscarinic M5 receptor (CHRM5) | actives 0.19% (n = 360,000) | AID 624037 | P08912 | CHO-K1 hM5 cells, Fluo-8 calcium fluorescence; 0% DMSO wells, 100% maximal acetylcholine response | activation, % at 3 µM;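 active = activation above the run's mean over test compounds plus 3 SD, cut at about 23% in these data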;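 also: signal is peak over basal fluorescence ratio across the kinetic read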
# Target sequence (P08912 whole entry, looked up): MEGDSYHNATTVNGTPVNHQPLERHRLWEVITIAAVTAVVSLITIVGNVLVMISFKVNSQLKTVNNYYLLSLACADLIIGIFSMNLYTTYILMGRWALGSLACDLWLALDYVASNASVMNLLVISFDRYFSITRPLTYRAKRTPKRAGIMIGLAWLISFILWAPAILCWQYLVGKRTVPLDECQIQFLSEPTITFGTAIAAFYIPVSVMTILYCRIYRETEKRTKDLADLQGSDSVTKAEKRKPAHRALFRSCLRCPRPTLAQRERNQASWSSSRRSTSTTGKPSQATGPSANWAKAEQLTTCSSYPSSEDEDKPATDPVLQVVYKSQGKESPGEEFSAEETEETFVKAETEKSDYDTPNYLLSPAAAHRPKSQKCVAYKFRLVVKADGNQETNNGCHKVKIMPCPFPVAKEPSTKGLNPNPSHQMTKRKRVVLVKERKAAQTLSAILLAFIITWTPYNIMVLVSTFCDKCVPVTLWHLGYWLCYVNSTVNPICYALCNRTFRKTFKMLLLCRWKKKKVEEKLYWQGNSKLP
# M4 antag: antagonists of human muscarinic M4 receptor (CHRM4) | P08173 | CHO-hM4 cells, ACh EC80, Fluo-8 calcium fluorescence | inhibition, % at 3 µM | actives 0.73% (n = 360,000);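 active = inhibition above its plate's cutoff, the mean inhibition of sample wells plus 3 SD, cut at about 27% in these data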;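 also: 0% = acetylcholine EC80 with DMSO and 100% = DMSO without agonist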
# M4 ag: CHRM4 agonism in calcium assay; actives 0.14% (n = 360,000); CHO-K1 hM4/Gqi5, Fluo-8 calcium fluorescence; vehicle 0%, full acetylcholine response 100%; activation, % at 3 µM;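 active = activation above the run mean over all test wells plus 3 SD, cut at about 32% in these data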;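 also: peak over basal fluorescence ratio per well then scaled between controls; 0% = DMSO wells and 100% = acetylcholine at EC100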
# CHRM5 antagonist: blocks acetylcholine activation of human M5 receptor | CHO-hM5 cells, Fluo-8 calcium fluorescence, ACh EC80 | inhibition, % at 3 µM | actives 0.59% (n = 360,000);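 active = inhibition above a per-plate cutoff, the mean of that plate's test compounds plus 3 SD, cut at about 27% in these data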;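 also: 0% = acetylcholine EC80 with DMSO and 100% = DMSO without agonist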
# M5 PAM: positive allosteric modulators of human muscarinic M5 receptor; P08912; CHO-K1 hM5, Fluo-8 calcium, ACh EC20 PAM; 0% = ACh EC20, 100% = ACh EC100; activation, % at 3 µM; actives 0.3% (n = 360,000);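 active = activation above the run cutoff, the mean activation of all test compounds plus 3 SD, cut at about 18% in these data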
#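 Assay system: CHO-K1 hM5 cells. Also added: acetylcholine at EC20 concentration, added after compound. Dosing: 3 µM, single dose. Times: compound preincubation 140 s before EC20 acetylcholine addition. Signal: Fluo-8 calcium fluorescence. Measure: % activation relative to EC20 and EC100 ACh responses. Repeats: singlicate, one well per test compound.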
# M4 PAM: positive allosteric modulators of human muscarinic M4 receptor; P08173; activation, % at 3 µM; actives 0.4% (n = 360,000); CHO-K1 hM4/Gqi5, Fluo-8 calcium fluorescence, ACh EC20; 0% = ACh EC20, 100% = maximal ACh;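 active = activation above its plate's cutoff, the mean activation of sample wells plus 3 SD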
# * = called active by the depositor; ! = a repeat was not active.
SMILES,M5 ag,M4 antag,M4 ag,CHRM5 antagonist,M5 PAM,M4 PAM
Cc1cc(NC(=O)COC(=O)c2cnccn2)ccc1Br,2,4,3,-4,11,2
Cc1ncc(CN2CCCC(C(=O)Nc3ccc(-c4ccco4)cc3)C2)n1C (centres undefined),-8,31*,1,6,-3,-12
CCOc1ccccc1C(=O)OCC(=O)NCCNC(=O)COC(=O)c1ccccc1OCC,2,5,2,21,38*,-3
Cc1ccc(OCCC(=O)Nc2cc(S(=O)(=O)N3CCOCC3)ccc2N2CCCC2)cc1,-5,3,2,7,-5,5
CC1CCC2(CC1)OCC1(CCC3(COC4(CCC(C)CC4)OC3)C1=O)CO2 (centres undefined),2,0,1,2,3,3
Cc1ccc(CC2(OCCN(C)C)CCC(C(C)(C)C)CC2)cc1 (centres undefined),8,11,11,3,6,0
COc1ccccc1NC(=O)Nc1nc(C(N)Cc2ccc(Cl)cc2)cs1 (centres undefined),2,34*,51*,9,3,-4
CCOC(=O)c1c(N/N=C/c2cccnc2)n[nH]c1C,1,-3,0,-2,12,12
CCC1CCCCN1CCCNC(=O)c1cn(CC)c2ccc(S(=O)(=O)N(C)C3CCCCC3)cc2c1=O (centres undefined),-8,33*,0,2,-4,-11
CC(C)N(C)c1ncnc2c1ncn2[C@H]1CN(Cc2cccs2)C[C@@H](CO)O1,0,-16,2,-5,-1,7
N#C/C(=C/c1ccc(N2CCCCCC2)o1)c1ccc(Cl)cc1,6,27*,3,2,7,-12
Nc1nonc1C(=O)NCCNCc1cc(Br)ccc1OCc1ccccc1F,0,32*,16,16,-13,-16
Cc1ccnc(NC(=S)N2CCN(c3cccc(C(F)(F)F)c3)CC2)c1,-5,-10,5,1,-5,-7
CNC(=O)CSc1nnc(-c2cccc(S(=O)(=O)N3CCOCC3)c2)n1-c1ccc(F)cc1,0,-4,0,1,1,2
CC(C)(C)c1cc(CP(=O)(c2ccccc2)c2ccccc2)cc(C(C)(C)C)c1O,4,-16,-2,-11,1,-6
COc1ccc(C2=NOC3(CC(=O)N(c4ccc(F)cc4)C3=O)C2)cc1 (centres undefined),7,-18,2,-17,14,35*
COC(=O)[C@@]1(Cc2ccc(F)cc2)[C@H]2c3cc(C(=O)N(C)C)n(CCN4CCOCC4)c3C[C@H]2CN1C(=O)c1ccccc1,2,-1,2,0,-4,3
O=C(COC(=O)c1ccc(F)c(S(=O)(=O)N2CCOCC2)c1)NCCc1ccccc1,2,-28,2,0,-2,21*
Cn1c(CC(=O)Nc2ccc(Cl)c(Cl)c2)n[nH]c1=S,4,0,4,-1,12,10
COc1ccc(CCNC(=O)C/C(C)=N/NC(=O)c2cnccn2)cc1,-2,-2,1,-6,2,3
Cc1ccc(NC(=O)COC(=O)CCc2nc3ccccc3c(=O)[nH]2)c(Br)c1,-4,-13,1,-2,1,25*
CCOc1ccc(NS(=O)(=O)c2ccc(C(=O)NCc3ccccn3)cc2)cc1,32*,-2,22,4,-12,-9
CNC(=O)CSc1nnc(-c2ccco2)n1-c1ccc(C)cc1,-5,-4,2,2,5,10
C[C@H](OC(=O)c1[nH]cnc1C(=O)N1CCN(C(=O)OC(C)(C)C)CC1)c1ccccc1,-3,-7,1,11,0,3
COc1ccc(NC(=O)COC(=O)CNS(=O)(=O)/C=C/c2ccccc2)cc1OC,-1,7,1,14,0,2
SMILES,M5 ag,M4 antag,M4 ag,CHRM5 antagonist,M5 PAM,M4 PAM
CC(=O)NCCC(=O)Nc1nc(-c2c[nH]c3ccccc23)cs1,-1,-20,1,-6,1,16*
CN(CC(=O)Nc1ccc(C#N)cc1)CC(=O)Nc1ccc(N2CCOCC2)cc1,1,1,2,4,-2,-4
COc1ccc(NS(=O)(=O)c2cccc(C(=O)OCC(=O)Nc3cc(C)on3)c2)cc1,5,9,5,0,-5,8
COc1ccccc1C(=O)NCC(=O)OCC(=O)N(CC(C)C)c1c(N)n(Cc2ccccc2)c(=O)[nH]c1=O,-1,-7,2,2,3,12
CC(=O)Nc1nc2cc3c(cc2s1)OCO3,38*,-8,2,-1,-18,7
Cc1cc(C)n2nc(SCC(=O)N3CCCC3)nc2n1,4,-12,1,-13,24*,8
CC1(c2ccc(OC(F)F)cc2)NC(=O)N(CC(=O)Nc2ccc(Cl)cc2F)C1=O (centres undefined),30*,3,31,3,4,-3
Cc1cccc(NC(=O)COC(=O)CCc2c[nH]c3ccccc23)c1C,2,-21,2,-8,3,22*
CCOc1cc2[nH]c(=S)n(CCCCC(=O)NCc3ccco3)c(=O)c2cc1OCC,4,3,0,-15,5,32*
CC(NC(=O)Nc1ccc([N+](=O)[O-])cc1)C(c1cccs1)N1CCCC1 (centres undefined),10,-9,50*,3,0,-1
COc1ccc(C(=O)Nn2c(SCc3ccc([N+](=O)[O-])cc3)nc3ccccc3c2=O)cc1,-3,-21,2,6,18*,-4
CCOC(CNC(=O)C1CCN(S(=O)(=O)c2ccc3nc4c(c(C(=O)O)c3c2)CCCCC4)CC1)OCC,-2,1,0,4,0,-1
Cc1[nH]nc(-c2ccc(OCc3cnn(-c4ccccc4)c3)cc2O)c1Oc1ccccc1F,2,-1,2,-6,-1,24*
CC(C)(C)C(=O)c1sc2nc(-c3cccs3)cc(C(F)(F)F)c2c1N,0,9,1,-9,6,-1
CCCCCCCC1CC(/C(C)=N/NC(N)=O)OC1=O (centres undefined),-4,-2,0,-1,3,4
CCC(C(=O)Nc1ccc(C(=O)Nc2ccccc2C(=O)O)cc1)c1ccccc1 (centres undefined),-1,-3,-2,6,2,17*
CCOC(=O)C1(C)CCN1C(=O)c1ccc(OC)c(OC)c1 (centres undefined),1,-8,1,0,0,10
S=C(Nc1cccc2ccccc12)NN1CCCCCC1,-10,35*,-1,9,-27,-17
O=C(Oc1cccc(Nc2ncnc3ccccc23)c1)c1ccccc1Cl,1,34*,15,45*,-27,-14
